High-throughput results (PubChem)
IDE act: IDE (human) activation, cell-based | P14735 | HEK cells, FAbeta-B cleavage, fluorescence polarization; 0% vehicle, 100% cell-free pure enzyme wells | activation, % at 5.96 µM | 340,000 compounds, 0.073% hits;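 active means activation above the mean of all tested compounds plus 3 SD, set per screening campaign, cut at about 17% in these data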
IDE cell inh: inhibitors of human insulin-degrading enzyme in cells; P14735; HEK cells, FAbetaB cleavage, fluorescence polarization; inhibition, % at 5.59 µM; 320,000 compounds, 0.41% hits; AID 434962;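 active means percent inhibition above the average of all tested compounds plus 3 SD, set per screening campaign, cut at about 16% in these data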;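 further: IDE supplied by intact live HEK cells; FP after avidin binding of uncleaved biotin substrate so inhibition keeps polarization high; 0% = DMSO wells and 100% = 60 µM reference IDE inhibitor Ii1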
CSN deneddyl inh: inhibitors of human CSN-mediated cullin deneddylation | Q92905 | Purified CSN, SCF-Nedd8-OG deneddylation, fluorescence polarization | inhibition, % at 12.5 µM | 360,000 compounds, 0.38% hits | AID 651999;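 active means pattern-corrected inhibition above about 35%, with an unprinted fluorescence ratio check between 0.5 and 1.5, limit read from the data, passing the limit was not always enough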;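 further: 0% = enzyme with substrate and 100% = substrate without enzyme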
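test system = HEK293T-derived human Csn5 enzyme | amount = 0.24 nM Csn5 enzyme, final concentration | medium = Tris/NaCl/DTT buffer, pH 7.5 | schedule = 90 min reaction at room temperature | signal = FP | evaluation = inhibition of Csn5 cleavage, % | compound dosing = single dose of 12.5 µM compound with 0.25% DMSO | probe or stimulus = 10 nM SCFSkp2-Nedd8OG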
TPT1 inh: inhibitors of Candida albicans tRNA 2'-phosphotransferase TPT1. 300,000 compounds, 0.81% hits. AID 1962. recombinant caTPT1, FP RNA substrate dephosphorylation. inhibition, % at 5 µM;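 active means inhibition above the mean of all tested compounds plus 3 SD, set per screening campaign, cut at about 24% in these data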;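 further: plate controls were DMSO alone for no effect and ferristatin control at 100 nM for full effect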
HNF4A DNA FP: change in binding of human HNF4 alpha to DNA. 360,000 compounds, 0.3% hits. HNF4a-FITC DNA binding, fluorescence polarization, 1 h. activity change, % at 10 µM; in the data active means activity change above about 30%, passing the limit was not always enough
Target sequence (P41235 whole entry, looked up): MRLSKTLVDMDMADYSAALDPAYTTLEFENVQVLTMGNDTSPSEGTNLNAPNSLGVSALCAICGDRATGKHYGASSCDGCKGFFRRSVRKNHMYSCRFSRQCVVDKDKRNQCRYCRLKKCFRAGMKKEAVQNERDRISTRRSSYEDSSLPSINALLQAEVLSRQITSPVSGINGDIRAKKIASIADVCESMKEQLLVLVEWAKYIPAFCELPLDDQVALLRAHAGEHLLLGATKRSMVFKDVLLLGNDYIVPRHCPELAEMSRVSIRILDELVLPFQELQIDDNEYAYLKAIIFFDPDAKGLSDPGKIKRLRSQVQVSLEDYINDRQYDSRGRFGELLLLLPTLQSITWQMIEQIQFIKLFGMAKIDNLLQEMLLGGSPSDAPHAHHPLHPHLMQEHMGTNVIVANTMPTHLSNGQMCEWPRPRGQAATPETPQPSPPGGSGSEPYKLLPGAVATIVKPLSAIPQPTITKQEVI
TbMetRS inhib: blocks T. brucei methionyl-tRNA synthetase activity | inhibition, % at 11.9 µM | purified T. brucei MetRS, ATP depletion, Kinase-Glo luminescence | 360,000 compounds, 0.4% hits | AID 624268;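 active means inhibition above a per-plate cutoff of the control wells' mean inhibition plus 3 SD, cut at about 5.5% in these data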;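 further: 0% = DMSO wells median and 100% = median of wells with control inhibitor compound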
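Material: parasite MetRS enzyme / Replication: singlicate, one well per compound / Signal: luminescence of leftover ATP / Schedule: 2 h aminoacylation at 25 °C after 15 min preincubation / Medium: HEPES-MgCl2-KCl buffer plus DTT, spermine, BSA, pyrophosphatase / Doses: 11.9 µM single point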
caTPT1 confirm: TPT1 (C. albicans) inhibition, confirmation; AID 2149; recombinant caTPT1, fluorescence polarization, RNase T1 coupled; inhibition, % at 5 µM; 2,400 compounds, 74% hits; shares compounds with TPT1 inh;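 active means inhibition above the primary screen limit, the mean inhibition of all tested compounds plus 3 SD, cut at about 25% in these data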
RNase T1 inh: blocks Aspergillus oryzae RNase T1, a TPT1 counter-screen | shares compounds with TPT1 inh | inhibition, % at 5 µM | 2,400 compounds, 83% hits | RNase T1 cleavage, fluorescence polarization, 1536-well;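 active means inhibition above the solvent-only control well mean plus 3 SD, limit set per screening run, cut at about 23% in these data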;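 further: plate controls were DMSO wells with enzyme for no effect and wells without RNase T1 for full effect; inhibitors block cleavage so intact labeled substrate keeps polarization high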
Target sequence (P00651 whole entry, looked up): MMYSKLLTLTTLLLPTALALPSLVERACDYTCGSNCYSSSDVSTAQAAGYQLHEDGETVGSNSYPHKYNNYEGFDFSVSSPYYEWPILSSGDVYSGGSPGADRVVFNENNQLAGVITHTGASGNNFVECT
IDE inh confirm: cellular human IDE inhibition, confirmation. shares compounds with IDE cell inh. HEK cells, FAbetaB cleavage, fluorescence polarization. inhibition, % at 5.59 µM. 1,200 compounds, 51% hits. AID 435028;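 active means mean inhibition across triplicate wells above the cutoff set by the earlier primary insulin-degrading enzyme screen, cut at about 16% in these data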;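 further: 0% = DMSO wells and 100% = 60 µM reference IDE inhibitor Ii1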
HEK cytotox: kills HEK cells in IDE inhibitor counter-screen | shares compounds with IDE cell inh | HEK293 cytotoxicity, ATP luminescence | inhibition, % at 5.59 µM | 1,200 compounds, 28% hits | AID 449730; in the data active means inhibition above about 22%;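 further: 0% = vehicle wells and 100% = reference cytotoxic drug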
Active calls of the source: *; · = no result given. Rows were chosen to be rich in hits. Some 1.7% of all compounds tested hit in one or more screens of this group.

SMILES	IDE act	IDE cell inh	CSN deneddyl inh	TPT1 inh	HNF4A DNA FP	TbMetRS inhib	caTPT1 confirm	RNase T1 inh	IDE inh confirm	HEK cytotox
C[C@H]1CN([C@@H](C)CO)C(=O)CCCn2cc(nn2)CO[C@@H]1CN(C)C(=O)OCc1ccccc1	·	·	1.0	·	-0.9	-1.4	·	·	·	·
NNC(=O)c1cc(S(=O)(=O)N2CCOCC2)c[nH]1	1.7	2.9	-3.0	·	-0.6	-0.4	·	·	·	·
O=C(CN1C(=O)S/C(=C\c2cc(Cl)c(O)c(Cl)c2)C1=O)Nc1ccccc1	-25.7	20.8*	28.7	95.6*	37.8*	0.1	99.7*	108.3*	22.5*	6.5
Nc1ccccc1SCC(=O)N1CCc2ccccc21	3.6	-3.1	7.2	-2.9	-2.5	1.0	·	·	·	·
COc1ccc(-[n+]2c(C)cc(/C=C3\Sc4ccccc4N3C)cc2C)cc1	-65.1	71.8*	21.3	90.5*	49.6*	-0.4	123.1*	128.0*	105.3*	111.5*
O=C(O)c1cccc(-n2cccc2C=C2C(=O)c3ccccc3C2=O)c1	-16.3	8.2	4.0	0.0	-8.0	1.1	·	·	·	·
CCN(CC)c1ccc2cc(-c3nnc(-c4ccccc4)o3)c(=O)oc2c1	-64.0	36.2*	-78.7	117.1*	-80.2	-0.8	122.2*	114.9*	82.6*	5.8
O=C(OCCN1C(=O)c2cccc3c(N4CCOCC4)ccc(c23)C1=O)c1ccc(Cl)cc1Cl	-46.4	49.3*	-57.8	59.3*	-37.4	-0.6	64.4*	70.5*	48.5*	61.5*
O=C(O)Cc1sc(N/N=C\c2ccncc2)nc1-c1ccccc1	-67.0	40.0*	33.6	51.6*	21.4	-0.1	43.0*	50.6*	32.1*	10.2
CCCCCCN1C=CC=C/C1=C\C=C(C#N)C#N	·	24.6*	7.9	61.2*	22.4	0.8	73.0*	84.0*	35.2*	13.0
CCN(CC)c1ccc(/C=C2\C(=O)c3ccc(C(=O)O)cc3C2=O)cc1	-106.4	141.5*	110.5	142.5*	84.0*	-0.5	121.5*	115.7*	25.9*	12.2
Cc1cc(C)n2nc(NCc3ccccc3)nc2n1	2.1	5.0	5.2	1.0	-3.0	-0.6	·	·	·	·
CC(=O)c1sc(N/N=C\c2c(O)ccc3ccccc23)nc1C	-13.5	23.3*	35.0	117.1*	83.2*	-1.1	124.5*	119.5*	38.7*	38.5*
CCOc1cc(/C=C2/SC(=S)N(CC3CCCO3)C2=O)ccc1O (stereo not given)	-74.4	34.8*	11.5	30.2*	42.0*	-1.1	35.4*	47.1*	123.5*	24.3*
CCN(CC)c1ccc(NC(=O)CCCOc2cccc(C)c2)cc1	3.5	·	-4.7	·	0.8	-0.1	·	·	·	·
CCOCCn1c(CN2CCN(c3ccc(F)cc3)CC2)nc2c1c(=O)n(C)c(=O)n2C	-7.5	1.1	-6.2	-5.1	1.0	-0.2	·	·	·	·
COc1ccc(/C=C/C(=O)c2c(O)cc(C)oc2=O)c(OC)c1	-8.6	19.9*	3.4	133.7*	5.7	-0.4	53.5*	74.8*	1.6	19.2
Cc1cc(NC(=O)c2cc(-c3ccccn3)nc3c(Cl)cccc23)no1	5.2	3.5	1.9	-1.3	-1.7	0.1	·	·	·	·
COc1ccc(-n2c(C)cc(/C=C3\SC(=S)N(Cc4ccco4)C3=O)c2C)cc1	-8.4	16.6*	29.6	122.3*	54.3*	0.8	121.8*	123.0*	18.3*	11.0
N#C/C(=C/c1ccncc1)c1nc2ccccc2s1	-16.7	43.9*	13.2	30.2*	6.2	0.0	14.3	20.7	0.9	17.9
Cc1cccc(C)c1NC(=S)N1CCC(c2ccccc2)C1 (stereo not given)	3.7	4.7	-1.0	-0.9	-0.9	-0.2	·	·	·	·
O=C(OCCN1C(=O)c2cccc3c(N4CCOCC4)ccc(c23)C1=O)c1ccccc1Cl	-100.9	112.7*	-13.3	53.0*	16.7	-0.8	63.2*	69.7*	96.2*	49.5*
CCNC(=O)CSC1=N/C(=C\c2ccc(O)c(OCC)c2)C(=O)N1c1ccc(OC(F)F)cc1	-56.2	69.8*	46.8*	90.3*	89.7*	-0.3	102.0*	97.4*	147.7*	8.7
C=CCc1c(C)[nH]c2c(OC)cccc2c1=S	-4.0	-0.1	-0.6	1.7	-1.5	0.5	·	·	·	·
Cn1cc(C=CC(=O)O)c2nccnc21	·	·	3.2	·	1.0	-0.1	·	·	·	·
SMILES	IDE act	IDE cell inh	CSN deneddyl inh	TPT1 inh	HNF4A DNA FP	TbMetRS inhib	caTPT1 confirm	RNase T1 inh	IDE inh confirm	HEK cytotox
O=C(COC(=O)Cc1c(F)cccc1Cl)NCc1ccc2c(c1)OCO2	2.0	0.8	0.8	·	-1.2	0.0	·	·	·	·
CCOC(=O)c1c(CSc2cccs2)n(C)c2cc(Br)c(O)c(CN(C)C)c12	6.4	0.3	-2.0	1.0	4.6	-1.2	·	·	·	·
COCCCN1C(=O)C(CC(=O)NCCN2CCOCC2)CC(C(=O)N2CCOCC2)=C1C (stereo not given)	·	·	-1.1	·	-2.4	-0.4	·	·	·	·
CCN(CC)c1ccc(C=C(c2nnnn2-c2ccccc2)c2nnnn2-c2ccccc2)cc1	-22.6	32.5*	21.8	68.9*	29.6	0.0	93.8*	104.2*	30.2*	16.8
COc1ccc(NC(=O)CSc2nnc(NC(=O)c3ccc(S(=O)(=O)N4CCOCC4)cc3)s2)cc1	3.8	2.8	4.5	1.4	-1.8	0.0	·	·	·	·
CC(C)CSC1=NSC2=NC(=O)/C(=C\c3coc4ccccc4c3=O)C(=N)N12	-128.0	62.9*	-74.9	42.9*	1.9	-0.1	10.4	26.4*	106.1*	8.1
CCN1C(=O)/C(=C/C=C2/CCCN2C)OC1=S	-29.6	19.1*	-1.6	78.1*	88.3*	-0.4	105.7*	115.8*	26.5*	10.0
COc1cccc(OC)c1C(=O)Nc1sc2c(c1C(N)=O)CCN(Cc1ccccc1)C2	1.7	2.7	7.2	22.9	1.8	-0.3	·	·	·	·
CSC1=NSC2=NC(=O)/C(=C\c3coc4ccccc4c3=O)C(=N)N12	-62.9	42.8*	54.7	62.1*	47.7	-0.4	60.9*	64.5*	45.6*	6.5
CC(=O)c1ccc(OCCCC(=O)NCCc2ccc(C(F)(F)F)cc2)cc1	3.5	5.1	2.2	-1.9	-3.2	-0.2	·	·	·	·
CC[n+]1c(/C=C/C=C/N(C(C)=O)c2ccccc2)sc2cc(OC)ccc21	·	40.5*	·	56.1*	·	·	75.9*	81.0*	34.9*	63.5*
CC(C)CCOc1ccc(C2=NNC(=O)CC2)cc1	-4.9	3.8	2.3	-5.4	2.6	-0.5	·	·	·	·
